Data published in ChEMBL document CHEMBL1156237, “Antiviral activity of benzimidazole derivatives. II. Antiviral activity of 2-phenylbenzimidazole derivatives” (Bioorg Med Chem, 2010).
Activity calls are given as the source filed them.

Legend:
[1] = system: Vesicular stomatitis virus; experiment: Antiviral activity against VSV Indiana lab infected in african green monkey Vero cells after 2 days by plaque reduction assay; type: functional, organism-based
[2] = Cytotoxicity against BHK cells after 48 to 96 hrs by MTT assay; type: cell-based, Mesocricetus auratus; details: hamster
Outline: (§1)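 Cell seeding: MDBK at 6 × 10^5 cells/mL in MEM-E with 10% horse serum and 1 mM Na pyruvate; BHK at 1 × 10^6 cells/mL in MEM-E with 10% FBS. Serial compound dilutions, 37 °C, 5% CO2. Viability of mock-infected cells by MTT after 48–96 h; CC50 is the concentration reducing viability by 50%.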

[3] = Cytotoxicity against MDBK cells after 48 to 96 hrs by MTT assay; type: cell-based, Bos taurus; details: cattle, MDBK cells; outline: as §1
[4] = system: Poliovirus 1; experiment: Antiviral activity against Polio virus type1 Sabin strain Chat infected in african green monkey Vero cells after 2 days by plaque reduction assay; type: functional, organism-based, Human poliovirus 1 strain Sabin; details: Enterovirus C, 48 h
[5] = system: Mammalian orthoreovirus 1; experiment: Antiviral activity against Reovirus 1 3651 infected in BHK21 cells assessed as protection from virus-induced cytopathogenicity after 3 to 4 days by MTT method; type: functional, organism-based; details: for EC50: Mammalian orthoreovirus 1, 3651, BHK-21
[6] = system: Vaccinia virus; experiment: Antiviral activity against Vaccinia virus Elstree-Lister infected in african green monkey Vero cells after 3 days by plaque reduction assay; type: functional, organism-based; details: Orthopoxvirus vaccinia; for EC50: 72 h
[7] = system: Human immunodeficiency virus 1; experiment: Antiviral activity against HIV1 3B infected in human MT4 cells assessed as protection from virus-induced cytopathogenicity after 4 days by MTT method; type: functional, organism-based
Outline: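 MT-4 cells, 1 × 10^4/well in RPMI with or without serial compound dilutions, infected with HIV-1 IIIB, 100 CCID50 (m.o.i. 0.01). Protection from virus-induced cytopathogenicity read by MTT.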

[8] = system: Yellow fever virus; experiment: Antiviral activity against Yellow fever virus 17D infected in BHK cells assessed as protection from virus-induced cytopathogenicity after 3 to 4 days by MTT method; type: functional, organism-based
[9] = system: Respiratory syncytial virus; experiment: Antiviral activity against RSV A2 infected in african green monkey Vero cells after 5 days by plaque reduction assay; type: functional, organism-based; details: for EC50: human respiratory syncytial virus, A2, Vero, 120 h
Outline: (§2)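 Plaque reduction assay. Vero 76 cells at 2 × 10^5/well, grown overnight to confluence in D-MEM with 10% FBS. Infected 2 h with 50–100 PFU/well, unadsorbed virus removed. Overlay of D-MEM with 1% inactivated FBS and 0.75% methylcellulose, with or without serial compound dilutions. Incubated at 37 °C for 3 days (HSV-1 KOS, CVB-2 Ohio-1) or 5 days (RSV A2). Fixed and stained with crystal violet in 50% ethanol; plaques counted; EC50 by linear regression.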

[10] = system: Coxsackievirus B2; experiment: Antiviral activity against Human coxsackievirus B2 Ohio-1 infected in african green monkey Vero cells after 3 days by plaque reduction assay; type: functional, organism-based, Coxsackievirus B2 (strain Ohio-1); details: Enterovirus B, Vero, 72 h; outline: as §2
[11] = system: Human alphaherpesvirus 1; experiment: Antiviral activity against HSV1 KOS infected in african green monkey Vero cells after 3 days by plaque reduction assay; type: functional, organism-based; details: Human alphaherpesvirus 1, KOS, 72 h; outline: as §2
[12] = system: Bovine viral diarrhea virus 1; experiment: Antiviral activity against Bovine viral diarrhea virus NADL infected in MDBK cells assessed as protection from virus-induced cytopathogenicity after 3 to 4 days by MTT method; type: functional, organism-based, Bovine viral diarrhea virus 1-NADL; details: Bovine viral diarrhea virus isolates and strains, MDBK
Outline: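 Cytopathogenicity protection assay. MDBK cells at 3 × 10^4/well, grown overnight to confluence. Infected with BVDV NADL at m.o.i. 0.01 in MEM-E with 0.5% inactivated FBS, 1 mM Na pyruvate and 1% kanamycin. Serial compound dilutions added after 1 h. After 3–4 days at 37 °C, viability read by MTT; EC50 is the concentration giving 50% protection.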

[13] = Cytotoxicity against african green monkey Vero cells; type: cell-based; details: chlorocebus sabaeus
Outline: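 Vero 76 monolayers exposed to serial compound dilutions, run in parallel on the same 24-well plates as the plaque-reduction assays. CC50 is the concentration reducing viability of mock-infected cells by 50%.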

[14] = Cytotoxicity against human MT4 cells after 96 hrs by MTT assay; type: cell-based; details: MT4 cells
Outline: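 Exponentially growing MT-4 cells at 1 × 10^5 cells/mL in RPMI-1640 with 10% FCS, exposed to serial compound dilutions at 37 °C, 5% CO2. Viability by MTT after 96 h; CC50 is the concentration reducing viability of mock-infected cells by 50%.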

SMILES	Activity [1]	CC50 [2] [µM]	CC50 [3] [µM]	EC50 [4] [µM]	Activity ([5]; BHK-21)	Activity [6]	Activity [7]	EC50 [8] [µM]	Activity [9]	EC50 [10] [µM]	EC50 [11] [µM]	EC50 [12] [µM]	CC50 [13] [µM]	CC50 at 96 h [14] [µM]	EC50 [5] [µM]	EC50 [6] [µM]	EC50 [9] [µM]
Cn1c(-c2ccc(NC(=O)CN3CCN(c4ccccc4)CC3)cc2)nc2cc(C(F)(F)F)ccc21	inactive	100	1.4	2	inactive	inactive	inactive	> 100	inactive	3	> 30	> 1.4	30	1.5	–	–	–
Oc1ccc(-c2nc3cc(C(F)(F)F)ccc3[nH]2)cc1	inactive	> 100	51	24	–	–	inactive	12	–	5	25	> 51	> 100	17	7	> 100	20
Nc1ccc(-c2nc3ccccc3[nH]2)cc1	inactive	> 100	> 100	> 100	–	–	inactive	> 100	–	19	> 100	16	> 100	81	85	–	–
Oc1ccc(-c2nc3cc(Cl)c(Cl)cc3[nH]2)cc1	inactive	29	11	> 18	–	–	inactive	> 29	–	> 18	> 18	> 11	18	12	–	> 18	7
Cn1c(-c2ccc([N+](=O)[O-])cc2)nc2cc(C(F)(F)F)ccc21	inactive	> 100	> 100	> 100	–	–	inactive	> 100	–	> 100	> 100	> 100	> 100	≥ 100	–	> 100	> 100
Fc1cccc(F)c1-c1nc2cc(C(F)(F)F)ccc2[nH]1	inactive	≥ 100	≥ 100	> 25	–	–	inactive	> 100	–	> 25	> 25	> 100	25	100	–	> 25	> 25
COc1ccc(-c2nc3cc(C(F)(F)F)ccc3[nH]2)c(OC)c1	inactive	> 100	> 100	> 100	–	–	inactive	> 100	–	32	> 100	> 100	> 100	> 100	–	> 100	> 100
COc1ccc(-c2nc3cc(C(C)=O)ccc3[nH]2)c(OC)c1OC	inactive	> 100	> 100	> 100	–	–	inactive	> 100	–	> 100	40	> 100	> 100	> 100	–	> 100	> 100
O=[N+]([O-])c1ccc(-c2nc3cc(C(F)(F)F)ccc3n2C23CC4CC(CC(C4)C2)C3)cc1	inactive	> 100	> 100	> 100	–	–	inactive	> 100	–	> 100	> 100	> 100	> 100	≥ 100	–	> 100	> 100
